Measurements reported in ChEMBL document CHEMBL1151903, “Unique behavior of 2,6-bis(bromomethyl)naphthalene as a highly active organic DNA crosslinking molecule” (Bioorg Med Chem, 2009).
Active and inactive are the calls of the source. The calls are words filed in the database; no cut-off is given here.

Experiments:
[1] = Stability in aqueous solution assessed as half life; assay type: physicochemical
Outline: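 Compound at final 10 µM in 0.01 M sodium phosphate buffer pH 7.4/MeCN (4:1). Decomposition followed by reversed-phase RP-18 HPLC with UV detection, eluting with MeCN–H2O or MeOH–H2O; half-life taken from the decomposition rate.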

[2] = tested on: CCRF-HSB-2; assay: Antiproliferative activity against human CCRF-HSB2 cells after 24 hrs by trypan blue exclusion assay; assay type: functional, cell-based; details: CCRF-HSB-2, 24 h
Outline: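 CCRF-HSB-2 cells in RPMI1640 with 10% fetal calf serum, 37 °C, 5% CO2, seeded at 3 × 10^5 cell/mL in 3 mL per well. Pre-incubated 24 h, then given compound as DMSO solution (3 µL per well) for 24 h. Trypan blue-excluding cells counted.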

[3] = tested on: Nucleic Acid; assay: Induction of […] DNA interstrand crosslinking activity at > 100 uM after 6 hrs by agarose gel electrophoresis; assay type: nucleic-acid assay
Outline: (§1)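 Linearized pBluescript plasmid DNA (460 ng) exposed to compound in DMSO at 37 °C for 6 h. DNA recovered by EtOH precipitation and lyophilized, then taken up in 1 mM EDTA in 30% aqueous DMSO. Heat-denatured at 95 °C for 5 min and ice-quenched. Run on 1% agarose gel and stained with ethidium bromide.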

[4] = tested on: Salmonella enterica subsp. enterica; assay: Mutagenic activity in Salmonella typhimurium TA100 assessed as crosslinking-associated increase in number of revertants after 2 days by Ames test; assay type: toxicity, organism-based; details: salmonella enterica subsp. enterica serovar typhimurium, 48 h
[5] = tested on: Salmonella enterica subsp. enterica; assay: Mutagenic activity in Salmonella typhimurium TA92 assessed as crosslinking-associated increase in number of revertants after 2 days by Ames test; assay type: toxicity, organism-based; details: salmonella enterica subsp. enterica serovar typhimurium, 48 h
Outline: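 TA92 grown 15.5 h at 37 °C in nutrient broth/NaCl. Culture (0.1 mL) mixed with DMSO-diluted compound (50 µL) in 0.1 M sodium phosphate pH 7.4 and preincubated 20 min at 37 °C. Mixed into 0.6% soft agar and overlaid on minimal agar. Revertant colonies counted manually after 2 days at 37 °C; mean of six plates.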

[6] = tested on: Nucleic Acid; assay: Induction of […] DNA interstrand crosslinking activity at 1 uM after 6 hrs by agarose gel electrophoresis; assay type: nucleic-acid assay; outline: as §1
[7] = tested on: Nucleic Acid; assay: Induction of […] DNA interstrand crosslinking activity at 10 uM after 6 hrs by agarose gel electrophoresis; assay type: nucleic-acid assay; outline: as §1

| SMILES | half-life [1] | Activity [4] | Activity [5] | further results |
| --- | --- | --- | --- | --- |
| BrCc1ccc(CBr)c2ncccc12 | 10.5 h |  |  |  |
| ClCc1ccc(CCl)c2ccccc12 | 5.5 h |  |  |  |
| ClCc1ccc2cc(CCl)ccc2c1 | 0.95 h |  |  |  |
| BrCc1ccc(CBr)c2ccccc12 | 0.567 h | Active | Active | Activity [6]: Active; Activity [7]: Active |

Now from value to compound, other results behind:

| half-life [1] | SMILES | Activity [4] | Activity [5] | further results |
| --- | --- | --- | --- | --- |
| 12.8 h | BrCc1ccc2nc(CBr)ccc2c1 |  |  |  |
| < 0.167 h | BrCc1ccc2cc(CBr)ccc2c1 | Active | Active | IC50 [2]: 4 µM; Activity [3]: inactive |
